Experimental data gathered from unrelated publications.
Lines come from different studies, so protocols differ.
Target: Serine/threonine-protein kinase PLK1 (PLK1, Homo sapiens, UniProt P53350)

CCCCC(=O)Nc1ccc(-c2ccc3ncn(CCC)c(=O)c3c2)cn1  remaining binding (binding; competition with immobilised ligand; 0.5 µM): 100%
COc1ccc2[nH]c3c4[nH]c5ccc(OC)cc5c4c4c(c3c2c1)C(=O)NC4=O  remaining binding (binding; 1 µM): 90%
C=CC(=O)N1CCC([C@@H]2CCNc3c(C(N)=O)c(-c4ccc(Oc5ccccc5)cc4)nn32)CC1  inhibition (enzyme activity; inhibitor; 1 µM): 31%
COc1ccc2oc(-c3ccc4nc(N)oc4c3)c/c(=N\c3ccccc3NC(=O)CCN)c2c1  remaining binding (binding; 1 µM): 98%
N#Cc1ccc(NC(=O)Nc2ccccc2)cc1  remaining binding (cell-free assay; competition with immobilised ligand; 25 µM): 93%
CC#CC(=O)N1CCC[C@H]1c1nc(-c2ccc(C(=O)Nc3ccccn3)cc2)c2c(N)nccn12  inhibition (enzyme activity; inhibitor; 1 µM): 36%
Cc1ccc(NC(=O)c2ccnc(C(F)(F)F)c2)cc1-c1cc(OCCO)nc(N2CCOCC2)c1  remaining binding (binding; 1 µM): 94%
C1=C/COCc2cc(ccc2OCCN2CCCC2)Nc2nccc(n2)-c2cccc(c2)COC/1  remaining binding (binding; 0.1 µM): 100%
